Results published in BindingDB's records for doi:10.1016/j.bmc.2019.115122 (Hokkaido University, 2019).

Columns and labels:
[1] = Agonist activity at PPARgamma in human MKN45 cells assessed as induction of cell aggregation incubated for 5 days by Hoechst 33342 staining based IN cell analyzer method
[2] = target: T1, Peroxisome proliferator-activated receptor gamma (Homo sapiens, UniProt P37231); assay: Agonist activity at PPARgamma in human MKN45 cells assessed as induction of cell aggregation incubated for 5 days by Hoechst 33342 staining based IN cell analyzer method
T1 sequence (P37231 whole entry): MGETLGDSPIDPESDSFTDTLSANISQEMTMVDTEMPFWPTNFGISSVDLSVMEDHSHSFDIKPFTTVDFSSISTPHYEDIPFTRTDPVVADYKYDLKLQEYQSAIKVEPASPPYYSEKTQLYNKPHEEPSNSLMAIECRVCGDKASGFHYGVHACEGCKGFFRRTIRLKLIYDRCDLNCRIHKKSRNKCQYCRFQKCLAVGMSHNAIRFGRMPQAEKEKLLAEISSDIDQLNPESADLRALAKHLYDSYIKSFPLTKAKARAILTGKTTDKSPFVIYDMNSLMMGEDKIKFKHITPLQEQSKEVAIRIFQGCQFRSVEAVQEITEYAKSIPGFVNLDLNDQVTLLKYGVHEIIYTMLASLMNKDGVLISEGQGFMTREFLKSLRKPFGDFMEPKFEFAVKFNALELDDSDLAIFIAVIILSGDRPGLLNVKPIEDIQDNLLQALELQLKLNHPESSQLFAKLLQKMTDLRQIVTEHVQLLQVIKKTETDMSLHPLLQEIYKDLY
Outline: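 MKN45 cells in RPMI1640 with 10% FBS at 37 °C, 5% CO2, seeded 2500 cells/well and exposed to compound 1-1000 nM (n = 3 per concentration) for 5 days. Nuclei stained with Hoechst 33342, imaged on IN Cell Analyzer, nuclear area computed. Maximum activity expressed as % of reference compound maximum; EC50 = concentration giving 50% of own maximum.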

EC50 [1] [nM] | EC50 [2] [nM] | Compound
32 |  | C/C(=C1/c2ccc(Cn3c(C4CC4)nc4c(Cl)ccnc43)cc2COc2cc(F)ccc21)c1noc(=O)[nH]1
2 |  | C/C(=C1/c2ccc(Cc3c(C4CC4)nc4ccc(Cl)cn34)cc2COc2cc(F)ccc21)c1noc(=O)[nH]1
1.7 |  | C/C(=C1/c2ccc(Cc3c(C4CC4)nc4cc(F)ccn34)cc2COc2cc(F)ccc21)c1noc(=O)[nH]1
3 |  | C/C(=C1/c2ccc(Cn3c(C4CC4)nc4cscc43)cc2COc2cc(F)ccc21)c1noc(=O)[nH]1
1.4 |  | C/C(=C1/c2ccc(Cc3c(C4CC4)nc4cc(Cl)ccn34)cc2COc2cc(F)ccc21)c1noc(=O)[nH]1
19 |  | C/C(=C1/c2ccc(Cc3c(C4CC4)nc4c5c(ccn34)OCC5)cc2COc2cc(F)ccc21)c1noc(=O)[nH]1
5.3 |  | C/C(=C1/c2ccc(Cc3c(C4CC4)nc4ccccn34)cc2COc2cc(F)ccc21)c1noc(=O)[nH]1
2.5 |  | C/C(=C1/c2ccc(Cc3c(C4CC4)nc4c(Cl)cccn34)cc2COc2cc(F)ccc21)c1noc(=O)[nH]1
1 |  | CCCc1nc2ccccc2n1Cc1ccc2c(c1)COc1cc(F)ccc1/C2=C(\C)c1noc(=O)[nH]1
3.3 |  | CCCc1nc2c(C)cccc2n1Cc1ccc2c(c1)COc1ccccc1/C2=C(\C)c1noc(=O)[nH]1
22 |  | C/C(=C1/c2ccc(Cn3c(C4CC4)nc4c(Cl)nccc43)cc2COc2cc(F)ccc21)c1noc(=O)[nH]1
 | 1 | COCc1nc2cc(Cl)ccn2c1Cc1ccc2c(c1)COc1cc(F)ccc1/C2=C(\C)c1noc(=O)[nH]1
3.8 |  | CCCc1nc2ccccc2n1Cc1ccc2c(c1)COc1c(F)cccc1/C2=C(\C)c1noc(=O)[nH]1
7 |  | CCCc1nc2ccccc2n1Cc1ccc2c(c1)COc1ccc(F)cc1/C2=C(\C)c1noc(=O)[nH]1
